According to ChEMBL document CHEMBL2177098, “Synthesis and evaluation of novel ¹⁸F labeled 2-pyridinylbenzoxazole and 2-pyridinylbenzothiazole derivatives as ligands for positron emission tomography (PET) imaging of β-amyloid plaques” (J Med Chem, 2012):
Activity calls are given as the source filed them. The calls are words filed in the database; no cut-off is given here.

Columns and labels:
Mus musculus [1] = organism: Mus musculus; test: Binding affinity to amyloid beta plaques in transgenic C57BL6 mouse cortex expressing APP Swedish mutant/PSEN1 at 370 KBq/100 ul after 1 hr by autoradiographic analysis; settings: tested as the 18F-labelled form
In short: (§1)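 Paraffin brain sections from 12-month-old Tg mice (C57BL6, APPswe/PSEN1) and age-matched controls, deparaffinized through xylene and graded ethanol, then PBS (0.2 M, pH 7.4) 30 min. Incubated with 18F tracer (370 KBq per 100 μL) 1 h at room temperature, washed in 40% EtOH, rinsed in water, then phosphor plate exposure 2 h. The same sections were afterwards stained with 0.125% thioflavin S in 10% EtOH for 3 min and washed in 40% EtOH.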

Mus musculus [2] = organism: Mus musculus; test: Binding affinity to amyloid beta plaques in transgenic C57BL6 mouse hippocampus expressing APP Swedish mutant/PSEN1 at 370 KBq/100 ul after 1 hr by autoradiographic analysis; format: tissue-based; settings: tested as the 18F-labelled form; in short: as §1
Mus musculus [3] = organism: Mus musculus; test: Binding affinity to amyloid beta plaques in transgenic C57BL6 mouse hippocampus expressing APP Swedish mutant/PSEN1 at 370 KBq/100 ul after 1 hr by thioflavinS-staining method; format: tissue-based; settings: tested as the 18F-labelled form; in short: as §1
Mus musculus [4] = organism: Mus musculus; test: Binding affinity to amyloid beta plaques in transgenic C57BL6 mouse cortex expressing APP Swedish mutant/PSEN1 at 370 KBq/100 ul after 1 hr by thioflavinS-staining method; settings: tested as the 18F-labelled form; in short: as §1
[5] = Displacement of [125I]-IMPY from amyloid beta (1 to 42) fibrils after 2 hrs by gamma-counting analysis
In short: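 Competition binding with aggregated Aβ1-42 fibrils and [125I]IMPY (60000−100000 cpm/100 μL) in 0.05% BSA (1 mL total); inhibitors 10⁻⁴−10^−8.5 M in ethanol. Incubated 37 °C for 2 h, then GF/B vacuum filtration with PBS (0.02 M, pH 7.4) washes and γ counting. Three repeats; IC50 converted to Ki by Cheng−Prusoff.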

Activity (Mus musculus [1]): Active
Activity (Mus musculus [2]): Active
Activity (Mus musculus [3]): Active
Activity (Mus musculus [4]): Active
Ki [5]: 5.8 nM
SMILES: CN(C)c1ccc(-c2nc3ccc(OCCOCCOCCF)cc3s2)cn1
